Assay outcomes from PubChem.
STAT1 act: STAT1 signaling activators, primary screen, cell-based, HTS, luciferase reporter. actives 2.6% (n = 200,000). AID 932, 2007. activation (% of control), % at 5.5 µM. NIH 3T3 STAT1-luciferase reporter, IFN-gamma, luminescence; 100% = IFN-gamma alone, no compound;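 active = activation above the screen-wide mean activation plus 3 SD, cut at about 130% in these data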;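 also: raw ratio to IFN-gamma control signal so 100% means no change and 0% no light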
APP 5'UTR act: activators of APP 5'UTR luciferase reporter, primary screen, SH-SY5Y cells | activation, % at 2 µM | SH-SY5Y APP 5'UTR luciferase reporter, luminescence; zero percent = DMSO vehicle wells | actives 1% (n = 190,000) | AID 1276, 2008;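 active = activation above a set limit, based on mean plus 3 SD of controls, cut at about 140% in these data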
STAT3 inh-1: IL-6 driven STAT3 reporter inhibitors, primary screen, U3A cells, luciferase, luminescence, MLSCN library; actives 0.89% (n = 190,000); inhibition, % at 5.5 µM; IL-6 STAT3-luciferase reporter; host cell line lacks STAT1;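 active = inhibition above the mean inhibition across all screened compounds plus 3 SD, cut at about 44% in these data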;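 also: 0% = DMSO only wells and 100% = 100 µM nifuroxazide control wells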
NF-kB neuron act: activators of NF-kB expression in neurons, primary screen, cell-based, HTS; human neuronal cells, NF-kB reporter expression; stronger effect = higher value; fold change at 12.5 µM; actives 1.6% (n = 190,000); in the data active = fold change above about 3.3
STAT3 activator: IL-6 driven STAT3 reporter potentiators, primary screen, U3A cells, luciferase, luminescence, MLSCN library. IL-6 STAT3-luciferase reporter; 100% = signal with IL-6 EC80 alone. activation (% of control), % at 5.6 µM. actives 0.91% (n = 190,000). AID 871, 2007;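 active = activation above the screen-wide mean of compound activation plus 3 SD, cut at about 130% in these data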;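 also: 0% = background luminescence of wells with medium and substrate only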
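Test system: Human STAT1-deficient U3A cells with stable STAT3-luciferase reporter | Also added: Interleukin-6, 33 ng/mL | Timing: Compound pre-incubation 1 h before IL-6, then 6 h stimulation at 37 °C | Technique: Luciferase reporter luminescence | Read-out: Percent of IL-6-only median luminescence | Benchmarks: IL-6-only wells as 100% reference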
STAT1 blocker: STAT1 signaling inhibitors, primary screen, cell-based, HTS, luciferase reporter | actives 0.35% (n = 200,000) | NIH 3T3 STAT1-luciferase reporter, IFN-gamma, luminescence | inhibition, % at 5.5 µM;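 active = inhibition above a set limit, the mean inhibition across all tested compounds plus 3 SD, cut at about 34% in these data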;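 also: 0% = IFN-gamma with DMSO and 100% = IFN-gamma with 300 µM nifuroxazide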
STAT3 inh-2: STAT3 reporter inhibitors, retest of hits, confirmation, U3A cells, luciferase, luminescence; shares compounds with STAT3 inh-1; IL-6 STAT3 luciferase reporter; cell line lacks STAT1; inhibition, % at 5.7 µM; actives 45% (n = 1,200); AID 1265, 2008;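 active = inhibition above the hit cutoff computed for the primary STAT3 screen, cut at about 44% in these data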;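 also: 0% = IL-6 plus DMSO and 100% = IL-6 plus nifuroxazide control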
NFkB inh 2: NF-kB reporter inhibitors in human cells, confirmation, counter-screen for STAT3 inhibitor project, cell-based, HEK293T, luciferase, TNF-alpha stimulus; shares compounds with STAT3 inh-1; TNF-alpha induced; inhibition, % at 5.7 µM; actives 36% (n = 1,200); AID 1308, 2008;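 active = inhibition above the mean of solvent-only control wells plus 3 SD, cutoff set per campaign, cut at about 13% in these data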;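 also: 0% = TNF-alpha with DMSO and 100% = TNF-alpha with MG high control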
STAT1 inh STAT3c: STAT1 reporter inhibitors, IFN-gamma induced, confirmation, counter-screen for STAT3 inhibitor project, cell-based, NIH 3T3, luciferase luminescence; shares compounds with STAT3 inh-1; NIH 3T3 STAT1-luciferase reporter; inhibition, % at 5.7 µM; actives 27% (n = 1,200);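 active = inhibition above the mean plus 3 SD of solvent-only control wells, limit set per screening run, cut at about 16% in these data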;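 also: 0% = DMSO with IFN-gamma and 100% = nifuroxazide control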
Active calls of the source: *; x = no result given. Hits are enriched below; roughly 4.9% of the tested compounds scored in any of these assays.

SMILES	STAT1 act	APP 5'UTR act	STAT3 inh-1	NF-kB neuron act	STAT3 activator	STAT1 blocker	STAT3 inh-2	NFkB inh 2	STAT1 inh STAT3c
OCCn1c(-c2ccc(F)cc2)csc1=Nc1ccccc1	108	16	4	1.5	96	-8	x	x	x
CCN(C(=O)[C@@H]1CCCN1C(=O)c1cccs1)c1nc2cc(Cl)ccc2s1	95	9	1	1.1	101	6	x	x	x
C1=C(CCNc2ncnc3c2[nH]c2ccccc23)CCCC1	74	25	83*	0.66	32	29	78*	41*	32*
Cc1nc(-c2ccccc2)sc1-c1nc(-c2ccncc2)ncc1S(=O)(=O)c1ccccc1	93	0	-6	0.81	109	8	x	x	x
COC(=O)c1cccc(NC(=O)CSc2nc3cccnc3n2C)c1	93	-11	57*	0.53	57	7	48*	4	7
COc1ccc(C(=O)NC(=O)Nc2ncccc2C)cc1	124	16	14	1.8	89	-31	x	x	x
CCc1nnc2sc(-c3ccc(NC(=O)c4ccc5c(c4)OCCO5)cc3)nn12	84	13	55*	0.98	56	17	51*	13*	32*
O=C(N/N=C/c1ccccc1Cl)c1n[nH]c2c1CCCC2	126	131	68*	0.96	43	-29	73*	56*	23*
O=C(COC(=O)c1cccs1)c1ccc2c(c1)OCCO2	96	134	54*	3.1	55	17	19	-6	-40
Cc1ccc(NC(=O)c2cc(-c3ccccc3)nn2-c2ccccc2)cc1	105	17	-8	1.3	105	-5	x	x	x
CCN1CCN(C(=S)c2ccc(-c3ccccc3)cc2)CC1	88	7	47*	1.1	63	11	43	4	6
O=C(c1cc(-c2ccc3c(c2)OCO3)on1)N1CCOCC1	112	112	52*	3.1	59	-14	5	-10	-48
O=[N+]([O-])c1ccccc1NC(=S)N/N=C/c1ccc(O)c(O)c1	148*	150*	68*	x	44	-56	48*	-9	-47
COc1ccc(CC(=O)Nc2cccc(-c3nnc(-c4cccc(C)c4)o3)c2)cc1OC	92	68	44*	0.48	68	7	62*	12	-3
Cc1c(Cl)cnc(NC(=O)COC(=O)c2ccc3ncsc3c2)c1Cl	87	-6	50*	1.1	58	15	35	12	8
O=C(OCCN1C(=O)c2cccc3c(N4CCOCC4)ccc(c23)C1=O)c1ccccc1Cl	91	-15	44*	0.34	63	10	47*	16*	12
COc1ccc(C(=O)COc2ccc(F)cc2)c(O)c1	x	40	x	x	x	x	x	x	x
CCS(=O)(=O)N1Cc2ccccc2CC1C(=O)Nc1nc2c(C)cccc2s1 (centres undefined)	104	11	-4	0.95	106	-4	x	x	x
COc1ccc2nc(NC(=O)c3ccoc3C)sc2c1	102	142*	63*	11*	50	-3	28	-16	-104
N=c1c2c(n(Cc3ccc(Cl)c(Cl)c3)c3c1CCC3)CCCC2	75	-12	61*	0.9	53	28	24	9	25*
